Measurements published in ChEMBL document CHEMBL1131460, “2-substituted (2SR)-2-amino-2-((1SR,2SR)-2-carboxycycloprop-1-yl)glycines as potent and selective antagonists of group II metabotropic glutamate receptors. 2. Effects of aromatic substitution, pharmacological characterization, and bioavailability” (J Med Chem, 1998).

Columns and labels:
[1] = Binding affinity for Group II Metabotropic glutamate receptor was measured using [3H]glutamate in rat forebrain membranes; assay type: cell membranes, Membrane
Outline: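 ACPD-sensitive [³H]glutamate binding to group II mGluRs in rat forebrain membranes, reported as IC50. Most values are single-point determinations; others are averages of two or three determinations. Values in parentheses are percent radioligand displacement at 1 μM.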

[2] = molecular target: T1, Metabotropic glutamate receptor 2 (Homo sapiens, UniProt Q14416); test: Effect on 1S,3R-ACPD-induced inhibition of forskolin stimulated cyclic-AMP in RGT cells expressing human Metabotropic glutamate receptor 2; assay type: functional, cell-based
[3] = molecular target: T2, Metabotropic glutamate receptor 3 (Homo sapiens, UniProt Q14832); test: Effect on 1S,3R-ACPD-induced inhibition of forskolin stimulated cyclic-AMP in RGT cells expressing human Metabotropic glutamate receptor 3; assay type: functional, cell-based
[4] = molecular target: T1, Metabotropic glutamate receptor 2; test: Compound was tested its ability to block 1S,3R-ACPD-induced inhibition of forskolin stimulated cyclic-AMP in RGT cells transfected with human Metabotropic glutamate receptor 2; Agonist; assay type: functional, cell-based
Outline: (§1)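 RGT cells transfected with human mGluR2 or mGluR3 were used. Forskolin-stimulated cyclic AMP was inhibited by (1S,3R)-ACPD, and compounds were tested for antagonism of this inhibition, giving IC50.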

[5] = molecular target: T2, Metabotropic glutamate receptor 3; test: Compound was tested its ability to block 1S,3R-ACPD-induced inhibition of forskolin stimulated cyclic-AMP in RGT cells transfected with human Metabotropic glutamate receptor 3; Agonist; assay type: functional, cell-based; outline: as §1

T2 sequence (Q14832 whole entry): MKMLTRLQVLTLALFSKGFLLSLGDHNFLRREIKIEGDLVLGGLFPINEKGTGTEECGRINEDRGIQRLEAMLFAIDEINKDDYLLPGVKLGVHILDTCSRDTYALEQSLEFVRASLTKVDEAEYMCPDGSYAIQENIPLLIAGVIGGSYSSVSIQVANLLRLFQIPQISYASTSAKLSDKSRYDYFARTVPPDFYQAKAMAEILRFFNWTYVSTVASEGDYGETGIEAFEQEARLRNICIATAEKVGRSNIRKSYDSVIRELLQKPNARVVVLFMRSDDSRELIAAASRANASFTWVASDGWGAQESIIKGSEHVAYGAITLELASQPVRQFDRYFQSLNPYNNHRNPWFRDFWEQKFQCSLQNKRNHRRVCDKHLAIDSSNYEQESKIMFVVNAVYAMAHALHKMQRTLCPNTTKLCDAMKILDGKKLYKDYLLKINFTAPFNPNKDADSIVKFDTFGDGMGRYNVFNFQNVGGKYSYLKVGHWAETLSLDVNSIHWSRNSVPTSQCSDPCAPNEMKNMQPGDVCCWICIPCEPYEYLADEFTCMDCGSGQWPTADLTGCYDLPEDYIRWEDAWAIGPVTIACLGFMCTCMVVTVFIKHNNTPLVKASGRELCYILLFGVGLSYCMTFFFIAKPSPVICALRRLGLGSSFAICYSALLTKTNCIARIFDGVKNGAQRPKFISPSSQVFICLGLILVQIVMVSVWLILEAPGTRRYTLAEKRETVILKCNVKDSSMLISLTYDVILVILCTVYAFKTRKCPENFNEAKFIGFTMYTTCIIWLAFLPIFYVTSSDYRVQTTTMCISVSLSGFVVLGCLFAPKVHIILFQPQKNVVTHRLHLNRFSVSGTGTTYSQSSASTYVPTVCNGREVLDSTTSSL
T1 sequence (Q14416 whole entry): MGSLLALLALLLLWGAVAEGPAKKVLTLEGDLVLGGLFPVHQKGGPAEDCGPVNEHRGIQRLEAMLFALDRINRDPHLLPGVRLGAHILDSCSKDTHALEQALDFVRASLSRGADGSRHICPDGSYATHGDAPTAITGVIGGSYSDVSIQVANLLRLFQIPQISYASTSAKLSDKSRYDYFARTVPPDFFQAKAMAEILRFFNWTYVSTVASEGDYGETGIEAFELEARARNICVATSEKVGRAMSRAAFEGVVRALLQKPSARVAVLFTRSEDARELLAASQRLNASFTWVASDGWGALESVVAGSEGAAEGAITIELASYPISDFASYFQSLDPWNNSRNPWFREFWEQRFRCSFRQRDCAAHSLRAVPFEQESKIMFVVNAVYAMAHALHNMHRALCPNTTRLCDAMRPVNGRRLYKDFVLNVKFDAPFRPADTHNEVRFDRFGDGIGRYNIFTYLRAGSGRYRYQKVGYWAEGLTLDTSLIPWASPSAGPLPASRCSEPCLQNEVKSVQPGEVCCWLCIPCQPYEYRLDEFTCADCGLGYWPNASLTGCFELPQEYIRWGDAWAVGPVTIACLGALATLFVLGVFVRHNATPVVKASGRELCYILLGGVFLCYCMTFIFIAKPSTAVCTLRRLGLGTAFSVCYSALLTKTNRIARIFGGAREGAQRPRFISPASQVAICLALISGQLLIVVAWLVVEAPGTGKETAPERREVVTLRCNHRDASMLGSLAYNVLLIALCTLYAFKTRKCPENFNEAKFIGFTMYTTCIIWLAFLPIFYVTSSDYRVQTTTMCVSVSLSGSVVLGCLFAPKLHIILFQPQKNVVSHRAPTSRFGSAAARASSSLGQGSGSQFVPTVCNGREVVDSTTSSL

| SMILES | IC50 [1] [nM] | also measured |
| --- | --- | --- |
| NC(CCc1cccc(C(=O)O)c1)(C(=O)O)[C@H]1C[C@@H]1C(=O)O (some centres undefined) | 77 | IC50 [2]: 1800 nM; IC50 [3]: 80 nM |
| N[C@](CC1c2ccccc2Oc2ccccc21)(C(=O)O)C1C[C@H]1C(=O)O (stereo in doubt; 174) | 4200 | – |
| N[C@](CC1c2ccccc2Oc2ccccc21)(C(=O)O)C1C[C@H]1C(=O)O (stereo in doubt; 173) | 860 | – |
| N[C@@](CCc1ccc(Cl)cc1)(C(=O)O)C1C[C@@H]1C(=O)O (some centres undefined) | 410 | – |
| N[C@@](CCc1ccc(Cl)c(Cl)c1)(C(=O)O)C1C[C@@H]1C(=O)O (some centres undefined) | 67 | – |
| N[C@@H](C(=O)O)C1C[C@@H]1C(=O)O (some centres undefined) | 470 | IC50 [4]: Agonist; IC50 [5]: Agonist |
| COc1cccc(CC[C@](N)(C(=O)O)C2C[C@@H]2C(=O)O)c1 (some centres undefined) | 94 | IC50 [2]: 430 nM; IC50 [3]: 160 nM |
| N[C@@](CCc1cccc(F)c1F)(C(=O)O)C1C[C@@H]1C(=O)O (some centres undefined) | 130 | – |
| N[C@@](CCc1ccc(F)cc1F)(C(=O)O)C1C[C@@H]1C(=O)O (some centres undefined) | 63 | – |
| NC(CC(c1ccccc1)c1ccccc1)(C(=O)O)[C@@H]1C[C@H]1C(=O)O (single isomer, unassigned) | – | Displacement ([1]; Membrane): 0% |
| N[C@@](CCc1ccc(F)c(F)c1)(C(=O)O)C1C[C@@H]1C(=O)O (some centres undefined) | 34 | – |
| N[C@@](CC(c1ccccc1)c1ccccc1)(C(=O)O)[C@H]1C[C@@H]1C(=O)O | 2000 | – |
| N[C@@](CCc1ccccc1O)(C(=O)O)C1C[C@@H]1C(=O)O (some centres undefined) | 220 | – |
| N[C@@](CCc1ccc(O)cc1)(C(=O)O)C1C[C@@H]1C(=O)O (some centres undefined) | 300 | – |
| Cc1ccccc1CC[C@](N)(C(=O)O)C1C[C@@H]1C(=O)O (some centres undefined) | 570 | – |
| Nc1cccc(CC[C@](N)(C(=O)O)C2C[C@@H]2C(=O)O)c1 (some centres undefined) | – | IC50 [2]: 3100 nM; IC50 [3]: 200 nM |
| CSc1cccc(CC[C@](N)(C(=O)O)C2C[C@@H]2C(=O)O)c1 (some centres undefined) | 410 | – |
| CS(=O)(=O)c1cccc(CC[C@](N)(C(=O)O)C2C[C@@H]2C(=O)O)c1 (some centres undefined) [listing 1 of 2 here] | 2400 | – |
| N[C@@](CCc1cc(F)cc(F)c1)(C(=O)O)C1C[C@@H]1C(=O)O (some centres undefined) | 21 | – |
| Cc1ccc(CC[C@](N)(C(=O)O)C2C[C@@H]2C(=O)O)cc1 (some centres undefined) | 590 | – |
| COc1cccc(CC[C@](N)(C(=O)O)C2C[C@@H]2C(=O)O)c1OC (some centres undefined) | 4900 | – |
| NC(CCc1ccccc1)(C(=O)O)[C@H]1C[C@@H]1C(=O)O (some centres undefined) | 320 | – |
| N[C@](CC(c1ccccc1)c1ccccc1)(C(=O)O)[C@H]1C[C@@H]1C(=O)O | 35 | IC50 [2]: 220 nM; IC50 [3]: 170 nM |
| N[C@@](CCc1cccc(C(F)(F)F)c1)(C(=O)O)C1C[C@@H]1C(=O)O (some centres undefined) | 140 | IC50 [2]: 220 nM; IC50 [3]: 420 nM |
| N[C@@](CCc1c(F)c(F)c(F)c(F)c1F)(C(=O)O)C1C[C@@H]1C(=O)O (some centres undefined) | 370 | – |
| N[C@@](CCc1cccc(F)c1)(C(=O)O)C1C[C@@H]1C(=O)O (some centres undefined) | 160 | – |
| N[C@@](CCc1cccc(Cl)c1)(C(=O)O)C1C[C@@H]1C(=O)O (some centres undefined) | 100 | IC50 [2]: 180 nM; IC50 [3]: 180 nM |
| N[C@@](CCc1cc(Cl)cc(Cl)c1)(C(=O)O)C1C[C@@H]1C(=O)O (some centres undefined) | 29 | – |

| SMILES | IC50 [1] [nM] | also measured |
| --- | --- | --- |
| CS(=O)(=O)c1cccc(CC[C@](N)(C(=O)O)C2C[C@@H]2C(=O)O)c1 (some centres undefined) [listing 2 of 2 here] | 110 | IC50 [2]: 190 nM; IC50 [3]: 180 nM |
| N[C@@](CCc1c(Cl)cccc1Cl)(C(=O)O)C1C[C@@H]1C(=O)O (some centres undefined) | 710 | – |
| N[C@@](CCc1ccccc1F)(C(=O)O)C1C[C@@H]1C(=O)O (some centres undefined) | 310 | – |
| CC(C)(C)c1cccc(CC[C@](N)(C(=O)O)C2C[C@@H]2C(=O)O)c1 (some centres undefined) | > 10000 | – |
| N[C@@](CCc1ccc(F)cc1)(C(=O)O)C1C[C@@H]1C(=O)O (some centres undefined) | 22 | IC50 [2]: 180 nM; IC50 [3]: 210 nM |
| Cc1cccc(CC[C@](N)(C(=O)O)C2C[C@@H]2C(=O)O)c1 (stereo in doubt; 104) | 89 | – |
| N[C@@](CCc1cccc(Br)c1)(C(=O)O)C1C[C@@H]1C(=O)O (some centres undefined) | 69 | – |
| CCCc1cccc(CC[C@](N)(C(=O)O)C2C[C@@H]2C(=O)O)c1 (some centres undefined) | 570 | – |
| COc1ccc(CC[C@](N)(C(=O)O)C2C[C@@H]2C(=O)O)cc1 (some centres undefined) | 1400 | – |
| N[C@@](CCc1cc(F)ccc1F)(C(=O)O)C1C[C@@H]1C(=O)O (some centres undefined) | 290 | – |
| N[C@@](CCc1ccc(-c2ccccc2)cc1)(C(=O)O)C1C[C@@H]1C(=O)O (some centres undefined) | 1500 | – |
| N[C@@](CCc1ccc(Cl)cc1Cl)(C(=O)O)C1C[C@@H]1C(=O)O (some centres undefined) | 220 | – |
| N[C@@](CCc1cccc(-c2ccccc2)c1)(C(=O)O)C1C[C@@H]1C(=O)O (some centres undefined) | 510 | – |
| N[C@@](CCc1ccc(Br)cc1)(C(=O)O)C1C[C@@H]1C(=O)O (some centres undefined) | 680 | – |
| COc1ccc(OC)c(CC[C@](N)(C(=O)O)C2C[C@@H]2C(=O)O)c1 (some centres undefined) | 170 | – |
| N[C@@](CC1c2ccccc2Oc2ccccc21)(C(=O)O)[C@H]1C[C@@H]1C(=O)O | 530 | – |
| N[C@@](CCc1cccc(Oc2ccccc2)c1)(C(=O)O)C1C[C@@H]1C(=O)O (some centres undefined) | 220 | – |
| N[C@@](CCc1cccc(C2CCCC2)c1)(C(=O)O)C1C[C@@H]1C(=O)O (some centres undefined) | > 10000 | – |
| N[C@@](CCc1ccc(C(=O)O)cc1)(C(=O)O)C1C[C@@H]1C(=O)O (some centres undefined) | 370 | – |
| N[C@@](CCc1cccc(O)c1)(C(=O)O)C1C[C@@H]1C(=O)O (some centres undefined) | 150 | IC50 [2]: 1000 nM; IC50 [3]: 260 nM |
| N[C@@](CCc1ccccc1C(F)(F)F)(C(=O)O)C1C[C@@H]1C(=O)O (some centres undefined) | 480 | – |
| COc1ccccc1CC[C@](N)(C(=O)O)C1C[C@@H]1C(=O)O (some centres undefined) | 170 | – |
| Cc1cccc(CC[C@](N)(C(=O)O)C2C[C@@H]2C(=O)O)c1 (stereo in doubt; 180) | 12 | – |
| COc1cc(CC[C@](N)(C(=O)O)C2C[C@@H]2C(=O)O)cc(OC)c1 (some centres undefined) | 110 | – |
| N[C@@](CCc1ccccc1Cl)(C(=O)O)C1C[C@@H]1C(=O)O (some centres undefined) | 260 | – |
| N[C@@](CCc1ccccc1Oc1ccccc1)(C(=O)O)C1C[C@@H]1C(=O)O (some centres undefined) | 360 | – |
| COc1ccc(CC[C@](N)(C(=O)O)C2C[C@@H]2C(=O)O)cc1OC (some centres undefined) | 460 | – |
